Sequences and labels used below:
B1: Osa-1-4 twister ribozyme (parent)
chain: CCGCCUAACACUGCCAAUGCCGGUCCCAAGCCCGGAUAAAAGUGGAGGGGGCGG

This data set covers variants of B1. Nature of the data set: self-cleavage, relative activity (ratio to wild type); higher = more cleavage; co-transcriptional. In short, it runs like this: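 A DNA template was synthesised for a 54-nucleotide twister ribozyme from Oryza sativa, with 97 % wild-type base and 1 % of each other base at each of the 48 positions downstream of the cleavage site. The ribozyme cleaved itself co-transcriptionally during 2 h of in vitro transcription at 37 °C. Reverse transcription with a template-switching oligonucleotide, PCR amplification and deep sequencing followed, and cleavage status came from reads with or without upstream sequence. Relative activity is the fraction cleaved normalised to wild type.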
As for CCGCCUAACACUGCCAAUGCCGGUCCCAAGCCCGGAUAUAAGUGGUGGGGGCGG [A39U A46U], the self-cleavage amounted to 0.07. The value for CCGCCUAACACUGCCAAUGCCGGUCCCAAGCCCGGAUAUAAGUGGGGGGGGCGG [A39U A46G] was 0.04.

On to CCGCCUAACACUGCCAAUGCCGGUCCCAAGCCCGGAUAUAAGUGGCGGGGGCGG [A39U A46C], for which the self-cleavage worked out at 0.05. With CCGCCUAACACUGCCAAUGCCGGUCCCAAGCCCGGAUAGAAGAGGAGGGGGCGG [A39G U43A], the self-cleavage came out at 0.8. As to CCGCCUAACACUGCCAAUGCCGGUCCCAAGCCCGGAUAGAAGGGGAGGGGGCGG [A39G U43G], the self-cleavage came to 0.36. Consider CCGCCUAACACUGCCAAUGCCGGUCCCAAGCCCGGAUAGAAGCGGAGGGGGCGG [A39G U43C], for which the self-cleavage worked out at 0.24. The value for CCGCCUAACACUGGCAAUGCCGGUCCCAAGCCCGGAUAUAAGUGGAGGGGGCGG [A39U C14G] was 0.12; that for CCGCCUAACACUGUCAAUGCCGGUCCCAAGCCCGGAUAUAAGUGGAGGGGGCGG [A39U C14U] was 0.17.

For CCGCCUAACACUGACAAUGCCGGUCCCAAGCCCGGAUAUAAGUGGAGGGGGCGG [A39U C14A], the self-cleavage was found to be 0.09.

For the variant CCGCCUAUCACUGCCAAUGCCGGUCCCAAGCCCGGAUAUAAGUGGAGGGGGCGG [A39U A8U], the self-cleavage came to 0.16. CCGCCUAGCACUGCCAAUGCCGGUCCCAAGCCCGGAUAUAAGUGGAGGGGGCGG [A39U A8G]: the self-cleavage worked out at 0.31. As to CCGCCUACCACUGCCAAUGCCGGUCCCAAGCCCGGAUAUAAGUGGAGGGGGCGG [A39U A8C], the self-cleavage stood at 0.08. The same measure for CCGCCUAACACUGCCAAUGCCGGUACCAAGCCCGGAUAUAAGUGGAGGGGGCGG [A39U C25A]: 0.06; for CCGCCUAACACUGCCAAUGCCGGUUCCAAGCCCGGAUAUAAGUGGAGGGGGCGG [A39U C25U]: 0.45.

As to CCGCCUAACACUGCCAAUGCCGGUGCCAAGCCCGGAUAUAAGUGGAGGGGGCGG [A39U C25G], the self-cleavage is 0.07. The value for CCGCCUAACACUGCUAAUGCCGGUCCCAAGCCCGGAUAUAAGUGGAGGGGGCGG [A39U C15U] was 0.56. The same measure for CCGCCUAACACUGCAAAUGCCGGUCCCAAGCCCGGAUAUAAGUGGAGGGGGCGG [A39U C15A]: 0.24; for CCGCCUAACACUGCGAAUGCCGGUCCCAAGCCCGGAUAUAAGUGGAGGGGGCGG [A39U C15G]: 0.23. Take CCGCCUAACACUGCCAAUGCCGGUCCCAAGCCCGGAUAUGAGUGGAGGGGGCGG [A39U A40G]: the self-cleavage is 0.65. The value for CCGCCUAACACUGCCAAUGCCGGUCCCAAGCCCGGAUAUCAGUGGAGGGGGCGG [A39U A40C] was 0.12; that for CCGCCUAACACUGCCAAUGCCGGUCCCAAGCCCGGAUAUUAGUGGAGGGGGCGG [A39U A40U] was 0.64. The same measure for CCGCCUAACACUGCCAAUGCCGGUCGCAAGCCCGGAUAUAAGUGGAGGGGGCGG [A39U C26G]: 0.11; for CCGCCUAACACUGCCAAUGCCGGUCACAAGCCCGGAUAUAAGUGGAGGGGGCGG [A39U C26A]: 0.04. For the variant CCGCCUAACACUGCCAAGGCCGGUCCCAAGCCCGGAUAGAAGUGGAGGGGGCGG [A39G U18G], the self-cleavage amounted to 0.87. The same measure for CCGCCUAACACUGCCAAUGCGGGUCCCAAGCCCGGAUAUAAGUGGAGGGGGCGG [A39U C21G]: 0.07; for CCGCCUAACACUGCCAAUGCUGGUCCCAAGCCCGGAUAUAAGUGGAGGGGGCGG [A39U C21U]: 0.99; for CCGCCUAACACUGCCAAUGCAGGUCCCAAGCCCGGAUAUAAGUGGAGGGGGCGG [A39U C21A]: 0.38.

On to CCGCCUAAUACUGCCAAUGCCGGUCCCAAGCCCGGAUAUAAGUGGAGGGGGCGG [A39U C9U], for which the self-cleavage amounted to 0.74. On to CCGCCUAAGACUGCCAAUGCCGGUCCCAAGCCCGGAUAUAAGUGGAGGGGGCGG [A39U C9G], for which the self-cleavage is 0.42. The value for CCGCCUAAAACUGCCAAUGCCGGUCCCAAGCCCGGAUAUAAGUGGAGGGGGCGG [A39U C9A] was 0.33; that for CCGCCUAACACUGCCAAUGCCGGUCCCAAGCCCGGACAGAAGUGGAGGGGGCGG [A39G U37C] was 1. Take CCGCCUAACACUGCCAAUGCCGGUCCCAAGCCCGGAAAGAAGUGGAGGGGGCGG [A39G U37A]: the self-cleavage stood at 1.01. For the variant CCGCCUAACACUGCCAAUGCCGGUCCCAAGCCCGGAGAGAAGUGGAGGGGGCGG [A39G U37G], the self-cleavage came to 1.01. As to CCGCCUAACACUGCCAAUGCCGGUCCCAAGCCCGGAUAUACGUGGAGGGGGCGG [A39U A41C], the self-cleavage is 0.66. The same measure for CCGCCUAACACUGCCAAUGCCGGUCCCAAGCCCGGAUAUAGGUGGAGGGGGCGG [A39U A41G]: 0.26; for CCGCCUAACACUGCCAAUGCCGGUCCCAAGCCCGGAUAUAUGUGGAGGGGGCGG [A39U A41U]: 1.03; for CCGCCUAACAGUGCCAAUGCCGGUCCCAAGCCCGGAUAUAAGUGGAGGGGGCGG [A39U C11G]: 0.24.

CCGCCUAACAAUGCCAAUGCCGGUCCCAAGCCCGGAUAUAAGUGGAGGGGGCGG [A39U C11A]: the self-cleavage turned out to be 0.38. The value for CCGCCUAACAUUGCCAAUGCCGGUCCCAAGCCCGGAUAUAAGUGGAGGGGGCGG [A39U C11U] was 0.89; that for CCGCCUCACACUGCCAAUGCCGGUCCCAAGCCCGGAUAUAAGUGGAGGGGGCGG [A39U A7C] was 0.04. The same measure for CCGCCUUACACUGCCAAUGCCGGUCCCAAGCCCGGAUAUAAGUGGAGGGGGCGG [A39U A7U]: 0.08.

In the case of CCGCCUGACACUGCCAAUGCCGGUCCCAAGCCCGGAUAUAAGUGGAGGGGGCGG [A39U A7G], the self-cleavage is 0.2. As for CCGCCUAACACUGCCAAUGCCGGUCCCAAGCCCGGAUAUAAGUGGAGGGGGCGG [A39U], the self-cleavage is 1. The value for CCGCCUAACACUGCCAAUGACGGUCCCAAGCCCGGAUAUAAGUGGAGGGGGCGG [A39U C20A] was 0.84; that for CCGCCUAACACUGCCAAUGUCGGUCCCAAGCCCGGAUAUAAGUGGAGGGGGCGG [A39U C20U] was 0.96. The value for CCGCCUAACACUGCCAAUGGCGGUCCCAAGCCCGGAUAUAAGUGGAGGGGGCGG [A39U C20G] was 0.09; that for CCGCCUAACACUGCCAAUGCCGGACCCAAGCCCGGAUAGAAGUGGAGGGGGCGG [A39G U24A] was 0.09. For CCGCCUAACACUGCCAAUGCCGGGCCCAAGCCCGGAUAGAAGUGGAGGGGGCGG [A39G U24G], the self-cleavage stood at 0.02. On to CCGCCUAACACUGCCAAUGCCGGCCCCAAGCCCGGAUAGAAGUGGAGGGGGCGG [A39G U24C], for which the self-cleavage came out at 0.14.

The record behind these values is the RNAGym collection of RNA variant scans (doi:10.1002/anie.201605470).
